Reference: PMC3270411 (Chemistry & biology, 2012)

What was measured:
[1] = test system: c-Jun phosphorylation in HeLa and A375 cells; test: cellular c-Jun phosphorylation, statements for both assay formats; format: cell-based; settings: tested in parallel in HeLa and A375 formats
[2] = test system: c-Jun phosphorylation (pSer73) in HeLa cells; test: LanthaScreen TR-FRET c-Jun phosphorylation assay in HeLa cells; format: cell-based; settings: read-out: p-c-Jun EC50 (nM) Hela; Hela cells, TNF-α stimulation, TR-FRET
Outline: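 HeLa cells stably expressing GFP-c-Jun(1–79), 10,000/well in Opti-MEM with 0.5% charcoal/dextran-treated FBS, 25 mM Hepes pH 7.3, no phenol red; overnight. Pretreated 90 min with compound, then 30 min with 5 ng/ml TNF-α. Lysed in buffer containing 2 nM terbium anti-c-Jun pSer73 antibody; 60 min equilibration at room temperature. TR-FRET: excitation 340 nm, ratio Em 520/Em 490.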

[3] = test system: c-Jun phosphorylation (phospho Ser73) in A375 cells; format: cell-based; settings: read-out: p-c-Jun EC50 (nM) A375; A375 cells, anisomycin stimulation, microscopy
[4] = test system: JNK1/2/3; test: KinomeScan 400-kinase panel profiling; format: binding; settings: 10 μM
[5] = target: JNK1/2/3; test: Z'-lyte JNK kinase assays, statements for JNK1/2/3 together; format: biochemical
[6] = target: JNK1 (Homo sapiens, UniProt P45983); test: intact protein and peptide mass spectrometry of inhibitor-labeled JNK1; format: binding; settings: recombinant JNK1, 5-fold excess of compound; Cys 116
Sequence of JNK1 (P45983 26-321 limits assumed): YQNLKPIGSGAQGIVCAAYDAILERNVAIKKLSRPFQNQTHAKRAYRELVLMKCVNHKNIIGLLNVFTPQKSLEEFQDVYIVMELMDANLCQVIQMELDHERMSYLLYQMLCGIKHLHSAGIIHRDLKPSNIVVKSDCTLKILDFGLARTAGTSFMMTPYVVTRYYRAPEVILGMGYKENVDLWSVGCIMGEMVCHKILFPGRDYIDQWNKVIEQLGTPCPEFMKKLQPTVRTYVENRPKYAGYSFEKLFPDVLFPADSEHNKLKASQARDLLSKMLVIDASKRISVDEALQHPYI

[7] = target: MAPK8 (JNK1) (Homo sapiens, UniProt P45983); test: Z'-lyte JNK1 kinase assay; format: biochemical; settings: relative to JNK-IN-2
Sequence of MAPK8 (JNK1) (P45983 whole entry): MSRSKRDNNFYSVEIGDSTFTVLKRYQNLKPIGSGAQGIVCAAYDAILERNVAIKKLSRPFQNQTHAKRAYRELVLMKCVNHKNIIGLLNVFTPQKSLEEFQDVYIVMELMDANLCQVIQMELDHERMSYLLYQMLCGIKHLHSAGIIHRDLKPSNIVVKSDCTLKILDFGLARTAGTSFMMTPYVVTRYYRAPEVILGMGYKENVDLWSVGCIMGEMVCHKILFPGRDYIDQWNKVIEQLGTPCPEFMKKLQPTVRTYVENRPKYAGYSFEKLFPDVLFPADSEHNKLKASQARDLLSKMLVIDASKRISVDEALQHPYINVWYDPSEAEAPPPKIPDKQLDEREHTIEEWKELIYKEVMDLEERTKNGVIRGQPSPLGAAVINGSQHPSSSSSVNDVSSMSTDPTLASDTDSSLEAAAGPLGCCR

[8] = test system: JNK; test: pulse-chase ATP-biotin binding kinetics assay in A375 cells; format: cell-based; settings: 1μM compound, protection from ATP-biotin labeling
Outline: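 A375 cells treated with 1 μM test compound for 1–5 h, then washed three times in PBS. Lysed in NP-40/CHAPS buffer for 30 min at 4°C, cleared, and gel-filtered into HEPES kinase buffer (about 5–15 mg/ml protein). Lysate labelled with 5 μM ATP-biotin probe for 1 h, reduced with DTT, alkylated with iodoacetamide, and pulled down on streptavidin for 2 h. Read-out: SDS-PAGE and JNK immunoblot.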

[9] = target: JNK3 (Homo sapiens, UniProt P53779); test: in vitro covalent binding kinetics with purified JNK3; settings: 27 molar excess of compound
Sequence of JNK3 (P53779 whole entry): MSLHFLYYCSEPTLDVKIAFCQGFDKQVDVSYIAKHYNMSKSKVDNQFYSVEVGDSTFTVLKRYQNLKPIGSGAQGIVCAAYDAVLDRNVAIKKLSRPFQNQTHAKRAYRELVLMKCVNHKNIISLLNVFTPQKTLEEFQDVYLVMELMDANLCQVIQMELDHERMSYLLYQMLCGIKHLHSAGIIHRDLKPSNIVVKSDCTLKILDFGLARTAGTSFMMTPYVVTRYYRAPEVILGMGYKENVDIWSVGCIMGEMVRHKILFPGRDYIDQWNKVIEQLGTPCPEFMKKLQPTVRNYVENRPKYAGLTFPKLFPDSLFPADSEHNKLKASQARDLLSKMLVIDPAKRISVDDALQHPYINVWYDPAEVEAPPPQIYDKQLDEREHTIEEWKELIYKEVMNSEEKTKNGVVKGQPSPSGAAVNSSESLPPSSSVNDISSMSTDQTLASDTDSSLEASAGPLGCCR
Outline: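 Purified JNK3 incubated with 1 μM test compound for varying times, then ATP-biotin probe 5 μM for 10 min. Protein denatured with an equal volume of 8 M urea and gel-filtered. Biotinylated protein captured on streptavidin beads for 2 h, washed, boiled 10 min at 95°C, run on SDS-PAGE and immunoblotted for JNK.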

In the case of `N#CC(c1ccnc(NCCc2cccnc2)n1)c1nc2ccccc2s1` (stereo not drawn) [AS601245, reference compound], the “IC50s for inhibition of c-Jun phosphorylation in both assay formats” value [1] is reported as “micromolar range”, the EC50 [2] is reported as 2020 nM and the EC50 [3] is reported as 2400 nM.

In the case of `Cc1ccc(NC(=O)c2ccc(NC(=O)/C=C/CN(C)C)cc2)cc1Nc1nccc(-c2cccnc2)n1` [JNK-IN-1], the “binding to JNK1/2/3 in kinase selectivity profiling” value [4] is reported as “significant binding” and the “IC50 for inhibition of JNK kinase activity” value ([5]; Z'-lyte assay format) is reported as “single digit micromolar”.

For `CN(C)C/C=C/C(=O)Nc1ccc(C(=O)Nc2cccc(Nc3nccc(-c4cccnc4)n3)c2)cc1` [JNK-IN-2], the EC50 [2] was 704 nM, the IC50 ([5]; read-out: IC50 for inhibition of JNK kinase activity, Z'-lyte assay format) was about 1000 nM and the “covalent modification of JNK1 (mass spectrometry)” value [6] was “covalent addition of one molecule”. It also gave an EC50 [3] of 2400 nM.

In the case of `CN(C)C/C=C/C(=O)NCc1ccc(C(=O)Nc2cccc(Nc3nccc(-c4cccnc4)n3)c2)cc1` [JNK-IN-4], the “fold increase in biochemical IC50 against JNK1” value [7] is reported as 3 fold.

`C=CC(=O)Nc1cccc(C(=O)Nc2ccc(Nc3nccc(-c4cccnc4)n3)cc2)c1` [JNK-IN-5] was tested, and the “incubation time required to modify JNK to background levels” value [8] was “Three”, the EC50 [2] was 118 nM and the “time to completely label JNK3” value [9] was 45 min. For the same molecule, the “fold lower IC50 against JNK1, 2 and 3” value ([5]; compared with JNK-IN-2) was 500 fold and the EC50 [3] was 32 nM.

With `Cc1ccc(C(=O)Nc2ccc(Nc3nccc(-c4cccnc4)n3)cc2)cc1NC(=O)/C=C/CN(C)C` [JNK-IN-10] the EC50 [2] was 173 nM and the EC50 [3] was 141 nM.

`Oc1c2ccccc2c2c3c(cccc13)N=N2` [SP-600125] was tested, and the “IC50s for inhibition of c-Jun phosphorylation in both assay formats” value [1] was “micromolar range”.
